Source: publication PMC3228901 (Cancer research, 2011)

Experiments:
[1] = system: methylated H3K4 in F9 embryonic teratocarcinoma cells; experiment: Histone H3 methylation in F9 cells, Western blotting; assay type: cell-based, mouse; settings: for IC50: read-out: IC50 in F9 cells (histone H3K4 methylation), various concentrations
Procedure, shortened: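 F9 cells received 10 μM test compound for 24 h, plus a concentration series. Total histones were then extracted. Mono- and di-methylated H3K4, tri-methylated H3K4, di-methylated H3K9 and total histone H3 were probed by Western blot with specific antibodies. F9 cells given 50 nM LSD1 siRNA for 48 h served as comparison.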

[2] = system: 293; experiment: Growth of 293 cells; assay type: cell-based; settings: even at relatively high concentrations (100–200 μM)
[3] = system: HeLa; experiment: Growth of HeLa cells; assay type: cell-based; settings: even at relatively high concentrations (100–200 μM)
[4] = system: F9 cells; experiment: Growth of F9 cells, cell numbers counted; assay type: cell-based, mouse; settings: 50 μM, 30 hours
Procedure, shortened: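 F9 cells on gelatin-coated dishes in DMEM/10% FBS were treated with DMSO or 50 μM test compound for 30 h. Cells were then counted and expressed as percent of DMSO control. A separate concentration series was also run over 30 h.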

[5] = target: recombinant human LSD1 protein (Homo sapiens, UniProt O60341); experiment: In vitro LSD1 demethylation assay, di-methylated H3K4 peptide, mass-spectrometry; assay type: biochemical; settings: read-out: half maximal inhibitory concentration (IC50) for LSD1, 30 °C, 1 hour, MS peak areas
Procedure, shortened: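 GST-tagged human LSD1 was expressed in bacteria and purified; protein was also obtained commercially. The enzyme was incubated with di-methylated H3K4 peptide at 30 °C for 1 h, with test compound at 0–100 μM (0, 1, 2, 5, 10, 20, 50, 100 μM). Me1 and Me0 products were read by MALDI TOF/TOF MS. Conversion efficiency came from integrated product peak areas, and IC50 was fitted from conversion efficiency.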

[6] = system: NIH 3T3; experiment: Growth of NIH 3T3 cells; assay type: cell-based; settings: even at relatively high concentrations (100–200 μM)
[7] = system: mouse ES cells; experiment: Spherical growth of embryonic stem cells; assay type: cell-based; settings: 50 μM, 30 hours
Procedure, shortened: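 Mouse ES cells, cultured on irradiated mouse embryonic fibroblasts in DMEM with 10% FBS, were treated with DMSO or 50 μM test compound for 30 h. Spherical colony growth was then examined.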

[8] = system: NTERA-2 cells; experiment: Growth of NTERA-2 cells; assay type: cell-based, human; settings: 50 μM, 30 hours
Procedure, shortened: (§1)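 Human pluripotent NCCIT and NTERA-2 cells, maintained in DMEM with 10% FBS, were exposed to 50 μM test compound for 30 h and growth assessed. Non-pluripotent HeLa, 293 and NIH3T3 cells were run under the same conditions.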

[9] = system: NCCIT cells; experiment: Growth of NCCIT cells; assay type: cell-based, human; settings: 50 μM, 30 hours
Procedure, shortened: as §1

[10] = system: F9 cells; experiment: Cell permeability assay in F9 cells, mass-spectrometry; assay type: in vitro ADME, mouse; settings: 2 hours incubation, washed cells
Procedure, shortened: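 F9 cells exposed to test compound for 2 h, with DMSO as control, then extensively washed and lysed immediately. Lysate mixed with 4 volumes acetone at −20 °C for 6 h, precipitate removed by centrifugation, supernatant lyophilized and redissolved in methanol. Compound detected by mass spectrometry against pure compound and untreated-cell lysate as m/z references.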

[11] = system: CHRM4 and SCN3A gene expression in F9 cells; assay type: cell-based, mouse; settings: 10 μM, 24 hours, quantitative RT-PCR
Procedure, shortened: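 F9 mouse teratocarcinoma cells, grown in DMEM with 10% FBS on 0.1% gelatin-coated dishes, exposed to 10 μM test compound for 24 h; dose series also run in F9 and HeLa cells. CHRM4 and SCN3A mRNA quantified by real-time RT-PCR. LSD1 siRNA-treated F9 cells served as comparison.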

SMILES | IC50 [1] [µM] | growth inhibition of 293 cells [2] | growth inhibition of HeLa cells [3] | growth of F9 cells [4] | IC50 [5] [µM] | growth inhibition of NIH 3T3 cells [6] | spherical growth of ES cells [7] | growth of NTERA-2 cells [8] | growth of NCCIT cells [9] | presence of compound in F9 cells after exposure [10] | effect on mono- and di-methylated H3K4 in F9 cells ([1]; 10 μM, 24 hours) | effect on tri-methylated H3K4 and di-methylated H3K9 in F9 cells ([1]; 10 μM, 24 hours) | activation of CHRM4 and SCN3A expression [11]
COC(=O)c1cc(CN2CCN(C(=N)N)CC2)cc(C(=O)N2CCN(C(=O)c3ccc(C(=N)N)cc3)CC2)c1 [CBB1007] | 1 to 5 | did not display any significant growth inhibition | did not display any significant growth inhibition | significantly inhibit | 5.27 | did not display any significant growth inhibition | substantial inhibition | inhibited | inhibited | – | – | – | –
N=C(N)c1ccc(C(=O)N2CCN(C(=O)c3cc(CN4CCN(C(=N)N)CC4)cc([N+](=O)[O-])c3)CC2)cc1 [CBB1003] | 5 to 10 | did not display any significant growth inhibition | did not display any significant growth inhibition | significantly inhibit | 10.5 | did not display any significant growth inhibition | substantial inhibition | inhibited | inhibited | readily found | reproducible increase | very little effects | led to the activation
